Assay results published in ChEMBL document CHEMBL3352550, “Discovery and optimization of 4,5-diarylisoxazoles as potent dual inhibitors of pyruvate dehydrogenase kinase and heat shock protein 90” (J Med Chem, 2014).
Active and inactive are the calls of the source. No cut-off for these calls is given here.

Key:
[1] = target: T1, Heat shock protein HSP90 (Homo sapiens, UniProt P07900+P08238); assay: Inhibition of HSP90 in human NCI-H1299 cells assessed as increase in HSP70 protein levels at 10 uM incubated for 12 hrs by immunoblotting method; assay type: cell-based
Method in brief: (§1)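 NCI-H1299 cells were treated for 12 h and lysed in RIPA buffer with protease inhibitors. Equal protein was loaded per lane, run on a gel and transferred to nitrocellulose. Membranes were blocked in TBST with 3% BSA for 1 h at room temperature, then probed with primary antibody for 2 h and secondary antibody for 1 h, both at room temperature. Bands were detected by ECL.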

[2] = target: T1, Heat shock protein HSP90; assay: Inhibition of HSP90 in human NCI-H1299 cells assessed as reduction in HER2 protein levels at 10 uM incubated for 12 hrs by immunoblotting method; assay type: cell-based; method in brief: as §1
[3] = Apparent permeability from basolateral to apical side in human Caco2 cells; details: Caco-2
[4] = target: T2, [Pyruvate dehydrogenase (acetyl-transferring)] kinase isozyme 1, mitochondrial (Homo sapiens, UniProt Q15118); assay: Inhibition of recombinant PDHK1 (unknown origin) expressed in Escherichia coli incubated for 1 hr by ELISA
[5] = target: T1, Heat shock protein HSP90; assay: Inhibition of HSP90 in human NCI-H1299 cells assessed as reduction in AKT protein levels at 10 uM incubated for 12 hrs by immunoblotting method; assay type: cell-based; method in brief: as §1
[6] = target: T1, Heat shock protein HSP90; assay: Inhibition of HSP90 in human NCI-H1299 cells assessed as reduction in c-MET protein levels at 10 uM incubated for 12 hrs by immunoblotting method; assay type: cell-based; method in brief: as §1
[7] = Efflux ratio in human Caco2 cells; details: Caco-2
[8] = target: T2, [Pyruvate dehydrogenase (acetyl-transferring)] kinase isozyme 1, mitochondrial; assay: Inhibition of recombinant PDHK1 (unknown origin) expressed in Escherichia coli at 10 uM incubated for 1 hr by ELISA
Method in brief: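 Recombinant His6-SUMO-PDHK1 was expressed in E. coli and purified on nickel resin. It was used at 0.25 µg/well on immobilized PDHA1 substrate (0.5 µg/well) with 10 µM ATP in 50 mM HEPES, 10 mM MgCl2 and 1 mM EGTA. Compounds were screened at 10 µM and percent inhibition was recorded. Detection used anti-p-PDHA1(S293) for 1 h and HRP secondary antibody for 1 h, then o-phenylenediamine, read at OD490.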

[9] = target: T1, Heat shock protein HSP90; assay: Inhibition of geldanamycin-BODIPY binding to full-length HSP90 (unknown origin) by fluorescence polarization based competition assay; assay type: protein assay
Method in brief: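 Fluorescence polarization competition using full-length HSP90 and geldanamycin-BODIPY as probe.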

[10] = Apparent permeability from apical to basolateral side in human Caco2 cells; details: Caco-2
[11] = target: T2, [Pyruvate dehydrogenase (acetyl-transferring)] kinase isozyme 1, mitochondrial; details: NCI-H1299, 10 mM
[12] = test system: NCI-H1299; assay: Increase in oxygen consumption rate in human NCI-H1299 cells at 10 mM incubated for 12 hrs; assay type: functional, cell-based
Method in brief: (§2)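 NCI-H1299 cells were pre-treated with compound for 12 h, then oxygen consumption rate and extracellular acidification rate were read on an XF96 extracellular flux analyzer.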

[13] = test system: NCI-H1299; assay: Reduction in extracellular acidification rate in human NCI-H1299 cells at 10 mM incubated for 12 hrs; assay type: functional, cell-based; method in brief: as §2
[14] = test system: NCI-H1299; assay: Increase in oxygen consumption rate/extracellular acidification rate ratio in human NCI-H1299 cells at incubated for 12 hrs; assay type: functional, cell-based
[15] = test system: NCI-H1299; assay: Reduction in oxygen consumption rate in human NCI-H1299 cells incubated for 12 hrs; assay type: functional, cell-based
Method in brief: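 Cells pre-treated with varying concentrations of compound for 12 h, then oxygen consumption rate and extracellular acidification rate measured on an XF96 extracellular flux analyzer; ECAR/OCR ratio calculated from these readings.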

T2 sequence (Q15118 whole entry): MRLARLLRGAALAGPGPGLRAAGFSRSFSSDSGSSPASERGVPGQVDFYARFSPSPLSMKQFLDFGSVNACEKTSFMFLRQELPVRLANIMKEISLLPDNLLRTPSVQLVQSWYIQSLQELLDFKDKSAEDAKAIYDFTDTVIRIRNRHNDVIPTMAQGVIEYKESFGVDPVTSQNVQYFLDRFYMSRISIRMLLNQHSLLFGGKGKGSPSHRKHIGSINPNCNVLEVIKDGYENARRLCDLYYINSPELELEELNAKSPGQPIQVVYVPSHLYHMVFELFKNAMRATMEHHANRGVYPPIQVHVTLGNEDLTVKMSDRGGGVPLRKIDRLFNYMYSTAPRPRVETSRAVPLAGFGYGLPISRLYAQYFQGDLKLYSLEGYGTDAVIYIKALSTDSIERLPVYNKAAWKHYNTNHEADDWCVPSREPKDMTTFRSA

Compound | IC50 [4] | inhibition [8] | IC50 [9] | other results
COc1cccc(N2CCN(C(=O)/C=C/c3noc(-c4cc(Cl)c(O)cc4O)c3-c3ccc(O)cc3)CC2)c1 | 0.776 µM | > 50% | 0.666 µM | inhibition [1]: Active; inhibition [2]: Active; Papp B→A [3]: 15 ×10⁻⁶ cm/s; inhibition [5]: Active; inhibition [6]: Active; efflux ratio [7]: 2.29; Papp A→B [10]: 6.54 ×10⁻⁶ cm/s
O=C(/C=C/c1noc(-c2cc(Cl)c(O)cc2O)c1-c1ccc(O)cc1)N1CCN(c2cccc(C(F)(F)F)c2)CC1 | 2.95 µM | > 50% | 1.859 µM | –
O=C(O)C(Cl)Cl | – | – | – | inhibition [11]: Active; inhibition [12]: Active; inhibition [13]: Active
COc1ccc(-c2c(/C=C/C(=O)N3CCN(c4cccc(C(F)(F)F)c4)CC3)noc2-c2cc(Cl)c(O)cc2O)cc1 | 2.37 µM | > 50% | 2.255 µM | –
COc1ccc(-c2c(C(=O)Nc3ccc(N(C)C)cc3)noc2-c2cc(Cl)c(O)cc2O)cc1 | 0.38 µM | > 50% | 0.091 µM | –
CC1(C)CC(=O)c2c(C(F)(F)F)nn(-c3ccc(C(N)=O)c(N[C@H]4CC[C@H](O)CC4)c3)c2C1 | – | – | – | Activity [14]: inactive
COc1ccc(CN2CCC(NC(=O)c3noc(-c4cc(Cl)c(O)cc4O)c3-c3ccc(OC)cc3)CC2)cc1 | 0.017 µM | > 50% | 0.016 µM | inhibition [1]: Active; inhibition [2]: Active; Papp B→A [3]: 8.7 ×10⁻⁶ cm/s; inhibition [5]: Active; inhibition [6]: Active; efflux ratio [7]: 9.04; Papp A→B [10]: 0.962 ×10⁻⁶ cm/s
O=C(/C=C/c1noc(-c2cc(Cl)c(O)cc2O)c1-c1ccc(O)cc1)N1CCN(c2ncccn2)CC1 | 0.521 µM | > 50% | 0.338 µM | –
CC(C)c1cc(-c2n[nH]c(=O)n2-c2ccc3c(ccn3C)c2)c(O)cc1O | – | – | – | Activity [14]: inactive
COc1ccc(-c2c(C(=O)NC3CCN(Cc4ccc(Cl)cc4Cl)CC3)noc2-c2cc(Cl)c(O)cc2O)cc1 | 0.16 µM | > 50% | 0.127 µM | –
COc1ccc(-c2c(C(=O)NC3CCN(CC4CC4)CC3)noc2-c2cc(Cl)c(O)cc2O)cc1 | 0.028 µM | > 50% | 0.039 µM | inhibition [1]: Active; inhibition [2]: Active; inhibition [5]: Active; inhibition [6]: Active
O=C(/C=C/c1noc(-c2cc(Cl)c(O)cc2O)c1-c1ccc(O)cc1)N1CCN(c2ccc(Cl)c(Cl)c2)CC1 | 1.42 µM | > 50% | 3.939 µM | –
COc1ccc(-c2c(C(=O)NCc3ccc(Cl)cc3Cl)noc2-c2cc(Cl)c(O)cc2O)cc1 | 0.61 µM | > 50% | 1.6 µM | –
CC(C)NCCCn1c(Sc2cc3c(cc2I)OCO3)nc2c(N)ncnc21 | – | – | – | inhibition [15]: Active
COc1ccc(-c2c(C(=O)Nc3ccncc3)noc2-c2cc(Cl)c(O)cc2O)cc1 | 0.58 µM | > 50% | 0.154 µM | –
COc1ccc(N2CCN(C(=O)/C=C/c3noc(-c4cc(Cl)c(O)cc4O)c3-c3ccc(O)cc3)CC2)cc1 | 0.952 µM | > 50% | 0.576 µM | –
CCNC(=O)N1CCC(NC(=O)c2noc(-c3cc(Cl)c(O)cc3O)c2-c2ccc(OC)cc2)CC1 | 0.15 µM | > 50% | 0.02 µM | –

Compound | IC50 [4] | inhibition [8] | IC50 [9] | other results
CO[C@H]1/C=C\C=C(/C)C(=O)NC2=CC(=O)C(NCCN(C)C)=C(C[C@@H](C)C[C@H](OC)[C@H](O)[C@@H](C)/C=C(\C)[C@@H]1OC(N)=O)C2=O | – | – | – | inhibition [15]: Active
COc1ccc(-c2c(/C=C/C(=O)N3CCN(c4ccc(Cl)c(Cl)c4)CC3)noc2-c2cc(Cl)c(O)cc2O)cc1 | 4.31 µM | > 50% | 4.232 µM | –
O=C(/C=C/c1noc(-c2cc(Cl)c(O)cc2O)c1-c1ccc(O)cc1)N1CCN(c2ccccn2)CC1 | 0.878 µM | > 50% | 0.357 µM | –
COc1ccc(-c2c(C(=O)NC3CCN(C(C)=O)CC3)noc2-c2cc(Cl)c(O)cc2O)cc1 | 0.21 µM | > 50% | 0.025 µM | –
COc1ccc(-c2c(C(=O)NC3CCN(Cc4ccccc4)CC3)noc2-c2cc(Cl)c(O)cc2O)cc1 | 0.025 µM | > 50% | 0.036 µM | inhibition [1]: Active; inhibition [2]: Active; inhibition [5]: Active; inhibition [6]: Active
COc1c(C)cnc(Cn2cnc3c(Cl)nc(N)nc32)c1C | – | – | – | inhibition [15]: Active
COc1ccc(-c2c(/C=C/C(=O)N3CCN(c4ncccn4)CC3)noc2-c2cc(Cl)c(O)cc2O)cc1 | 1.07 µM | > 50% | 0.208 µM | inhibition [1]: Active; inhibition [2]: Active; Papp B→A [3]: 5.09 ×10⁻⁶ cm/s; inhibition [5]: Active; inhibition [6]: Active; efflux ratio [7]: 0.74; Papp A→B [10]: 6.9 ×10⁻⁶ cm/s
COc1ccc(-c2c(/C=C/C(=O)N3CCN(c4ccccc4OC)CC3)noc2-c2cc(Cl)c(O)cc2O)cc1 | 0.845 µM | > 50% | 0.596 µM | –
COc1ccc(-c2c(/C=C/C(=O)N3CCN(c4cccc(OC)c4)CC3)noc2-c2cc(Cl)c(O)cc2O)cc1 | 0.491 µM | > 50% | 0.718 µM | –
COc1ccc(-c2c(C(=O)NC3CCN(CC(C)C)CC3)noc2-c2cc(Cl)c(O)cc2O)cc1 | 0.068 µM | > 50% | 0.023 µM | –
COc1ccc(-c2c(C(=O)N3CCC(Cc4ccccc4)CC3)noc2-c2cc(Cl)c(O)cc2O)cc1 | > 10 µM | < 50% | > 10 µM | –
COc1ccc(-c2c(/C=C/C(=O)N3CCN(c4ccccn4)CC3)noc2-c2cc(Cl)c(O)cc2O)cc1 | 1.05 µM | > 50% | 0.215 µM | –
COc1ccc(-c2c(C(=O)NC3CCN(Cc4ccncc4)CC3)noc2-c2cc(Cl)c(O)cc2O)cc1 | 0.059 µM | > 50% | 0.015 µM | –
COc1ccc(-c2c(/C=C/C(=O)N3CCN(c4ccc(OC)cc4)CC3)noc2-c2cc(Cl)c(O)cc2O)cc1 | 0.557 µM | > 50% | 0.7 µM | –
COc1ccc(-c2c(C(=O)NC3CCN(S(C)(=O)=O)CC3)noc2-c2cc(Cl)c(O)cc2O)cc1 | 0.13 µM | > 50% | 0.045 µM | –
COc1ccc(-c2c(/C=C/C(=O)N3CCN(c4ccccc4)CC3)noc2-c2cc(Cl)c(O)cc2O)cc1 | 1.92 µM | > 50% | 0.677 µM | –
